# Experimental data: article PMC5542026 (Cell, 2017)
# *1 amine or outer side, *2 acyl side, *3 side chain or, on linkers, in order; H or OH if unused. Where a SMILES comes first, the peptide text is derived from it. Bridges are numbered along the chain shown (N, C = ends). [ ]: non-standard residue; d: D form. The star is where a group is joined. X2 = C[C@H](Oc1ccc([C@H](N[*:1])C(=O)[*:2])cc1)[C@@]1(/C=C/C(=O)[*:3])CO1; X1 = CC(C)[C@H](O)[C@H](C)C(=O)*; aIle = CC[C@@H](C)[C@H](N)C(=O)O; dNMeF = CN[C@H](Cc1ccccc1)C(=O)O; aThr = C[C@H](O)[C@H](N)C(=O)O
# How the values were obtained:
# S. pyogenes ATCC 12344 = assay: Broth-microdilution MIC, wild-type parent; assay type: cell-based; conditions: Todd Hewitt broth, 16 h, growth inhibited by >90%
# E. coli strain D21f2tolC [1] = assay: Broth-microdilution MIC, wild-type parent; assay type: cell-based; conditions: LB broth, 16 h, growth inhibited by >90%
# [2] = system: S. pyogenes Rif-resistant mutants; assay: Cross-resistance of Rif-resistant mutants to PUM; assay type: cell-based; conditions: Figs. 1B–C,E
# How it was run: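 S. pyogenes mutants were selected on Todd Hewitt agar with rifampicin at 0.1–2 μg/ml (1–16x MIC) and sequenced. Thirteen mutants and the isogenic wild-type parent were grown in Todd Hewitt broth at 37°C in 7% CO2/6% O2/4% H2/83% N2 to OD600 0.4–0.8. They were tested by broth microdilution with a 2-fold test compound series (0 or 1.56–100 μg/ml) for 16 h at 37°C. MIC was taken at >90% growth inhibition.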
# [3] = system: S. pyogenes and E. coli resistant mutants; assay: Cross-resistance between PUM and Lpm, Myx, Stl, CBR703, Sal; assay type: cell-based
# [4] = molecular target: T1, E. coli RNAP σ^70 holoenzyme (Escherichia coli, UniProt P0A8T7+P0A8V2); assay: Multiple-nucleotide-addition reactions; assay type: biochemical; conditions: 10 μM NTPs
# E. coli strain D21f2tolC [5] = assay: MIC on LB agar; assay type: cell-based; conditions: E. coli D21f2tolC plated on LB agar
# [6] = system: E. coli GE-resistant mutants; assay: Cross-resistance of GE-resistant mutants to PUM; assay type: cell-based
# E. coli RNAP [7] = molecular target: T2, E. coli RNAP (Escherichia coli, UniProt P0A8T7+P0A8V2); assay: Nucleotide addition in transcription initiation; assay type: biochemical; conditions: 500 μM PUM
# How it was run: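 Run per an earlier published protocol, labelled with 5 μM [α32P]UTP (3 Bq/fmol). Reactions contained no inhibitor, the test compound, 2 μM rifampicin or 100 μM lipiarmycin.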
# [8] = system: S. pyogenes strain ATCC 12344; assay: Spontaneous resistance rate, Luria-Delbrück fluctuation assays; assay type: cell-based; conditions: compared with Rif
# How it was run: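 Luria-Delbrück fluctuation assay. ~1×10^9 cfu S. pyogenes ATCC 12344 per plate were plated on Todd Hewitt agar (1.5% agar) containing 64 or 128 μg/ml test compound, or 1 or 2 μg/ml rifampicin. Colonies were counted after 24 h at 37°C, with at least six independent determinations each.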
# [9] = molecular target: T1, E. coli RNAP σ^70 holoenzyme; assay: Nucleotide addition at elevated NTP concentrations; assay type: biochemical; conditions: 6 μM PUM; 10–500 μM varied NTP
# bacterial RNAP = bacterial RNAP (Escherichia coli, UniProt P0A8T7+P0A8V2); assay: RNAP-inhibitory activity in vitro; assay type: biochemical, E. coli; S. aureus; B. subtilis; conditions: read-out: IC50, inhibition of bacterial RNAP
# [10] = system: Staphylococcus simulans strain M22; assay: Effects on macromolecular synthesis; assay type: cell-based; conditions: PUM 100–200 μM
# How it was run: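 Staphylococcus simulans M22 was grown in 0.5x Mueller Hinton II broth at 37°C with shaking to OD600 0.5, then diluted to OD600 0.1–0.2. [2-14C]-thymidine was added at 6 kBq/ml for 15 min, and the culture was split. One half received test compound (final 100–200 μM). Samples taken at 0, 10, 20 and 40 min were quenched in ice-cold 10% TCA/1 M NaCl and held 30–60 min on ice.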
# E. coli RNAP core enzyme = E. coli RNAP core enzyme (Escherichia coli, UniProt P0A8T7+P0A8V2); assay: Single-nucleotide-addition reactions; assay type: biochemical; conditions: 25 μM PUM; 2.5 μM NTPs
# How it was run: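 Elongation complexes were assembled on nucleic-acid scaffolds, annealed 5 min at 95°C and step-cooled to 4°C in 5 mM Tris-HCl pH 7.7, 200 mM NaCl, 10 mM MgCl2. Steps at 37°C: 10 min preincubation, 5 min with compound (0 or 25 μM), 5 min with single NTP.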
# S. pyogenes C203 = assay: Mouse Streptococcus pyogenes peritonitis model; assay type: in vivo
# How it was run: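 Female ICR mice (23–25 g) were acclimatised for one week at 23±2°C and 55±10% humidity. They were infected intraperitoneally with 4×10^3 cfu S. pyogenes C203 in 0.5 ml saline containing 1% peptone. Groups of eight, randomised and unblinded, received 2.5-fold test compound dilutions in 5% dextrose by one of three regimens: i.v. at 10 min and 6 h (total 3.2–50 mg/kg); single i.v. at 10 min; or single s.c. at 10 min (each total 1.024–40 mg/kg).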
# [11] = molecular target: [565Glu→Asp]β-RNAP σ^70 holoenzyme (Escherichia coli, UniProt P0A8T7+P0A8V2, E565D); assay: Fluorescence-detected transcription assay, mutant RNAP; assay type: biochemical, E. coli
# [12] = system: E. coli D21f2tolC with plasmid-encoded RNAP β/β′ derivatives; assay: E. coli plasmid-based resistance assay; assay type: cell-based; conditions: substitutions β565 Glu→Gly and β681 Met→Lys
# How it was run: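 E. coli transformants were grown from single colonies in LB with 200 μg/ml ampicillin at 37°C with shaking to OD600 0.4–0.8. They were induced with 1 mM IPTG for 1 h. About 2×10^5 cells were added to wells holding a 2-fold dilution series of test compound in the same medium (final 0 or 25–4000 μg/ml) and incubated 16 h at 37°C with shaking.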
# [13] = molecular target: T1, E. coli RNAP σ^70 holoenzyme; assay: Nucleotide addition on standard and U-less cassette templates; assay type: biochemical; conditions: standard vs U-less cassette template; 0–20 μM PUM
# [14] = molecular target: T1, E. coli RNAP σ^70 holoenzyme; assay: Formation of RNAP-promoter open complex; assay type: biochemical; conditions: 500 μM PUM
# human serum proteins = assay: Growth-curve assays in absence and presence of 30% human serum; assay type: in vitro ADME
# [15] = system: S. pyogenes PUM-resistant mutants; assay: Resistance levels of spontaneous PUM-resistant mutants; assay type: cell-based; conditions: substitutions at β residues 565, 681, and 684, and β′ residue 786
# E. coli RNAP [16] = molecular target: T2, E. coli RNAP; assay: Nucleotide addition in transcription elongation; assay type: biochemical; conditions: 500 μM PUM
# How it was run: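 Run per an earlier published protocol. Reactions contained no inhibitor, the test compound, 2 μM rifampicin or 100 μM lipiarmycin as comparator.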
# [17] = system: S. pyogenes strain L49 or S. pneumoniae strain L44; assay: Checkerboard interaction assays PUM + Rif; assay type: cell-based; conditions: FICI
compound,measurement,setting,value
lipiarmycin A3,MICwild-type,S. pyogenes ATCC 12344,6.25 µg/mL
same,MICwild-type,E. coli strain D21f2tolC [1],1.56 µg/mL
CCCC/C(C)=C/C=C(\C)C(=O)c1c(O)cc([C@H](C)CC/C=C/NC(=O)OC)oc1=O [myxopyronin B],MICwild-type,S. pyogenes ATCC 12344,6.25 µg/mL
same,MICwild-type,E. coli strain D21f2tolC [1],0.20 µg/mL
CC[C@@H](C)[C@@H]1NC(=O)[C@H](NC(=O)[C@@H](C)[C@@H](O)C(C)C)[C@H](C)OC(=O)[C@H]2COC(=O)CNC(=O)/C=C/[C@@]3(CO3)[C@H](C)Oc3ccc(cc3)[C@H](NC1=O)C(=O)N(C)[C@H](Cc1ccccc1)C(=O)N[C@@H]([C@H](C)O)C(=O)N2 [salinamide A] (X1-[dT][aIle][X2][dNMeF][aThr][dS]; ester 1-C; linker 3-6 via G),MICwild-type,E. coli strain D21f2tolC [1],0.049 µg/mL
ONC(=Nc1ccccc1)c1cccc(C(F)(F)F)c1 [CBR703],MICwild-type,E. coli strain D21f2tolC [1],6.25 µg/mL
CNC(=O)[C@@H](C)[C@H]1C(=O)/C(=C(O)/C=C/C(C)=C/[C@@H](C)[C@H]2O[C@@]3(C)O[C@H](C=C[C@@]34CO4)[C@@H]2C)C(=O)N1[C@@H]1CC[C@H](O)[C@H](C)O1 [streptolydigin],MICwild-type,S. pyogenes ATCC 12344,3.13 µg/mL
same,MICwild-type,E. coli strain D21f2tolC [1],3.13 µg/mL
"CO[C@H]1/C=C/O[C@@]2(C)Oc3c(C)c(O)c4c(O)c(c(/C=N/N5CCN(C)CC5)c(O)c4c3C2=O)NC(=O)/C(C)=C\C=C\[C@H](C)[C@H](O)[C@@H](C)[C@@H](O)[C@@H](C)[C@H](OC(C)=O)[C@@H]1C [Rif, rifampin]",MICwild-type,S. pyogenes ATCC 12344,0.098 µg/mL
same,MICwild-type,E. coli strain D21f2tolC [1],0.20 µg/mL
GE23077,MICwild-type,E. coli strain D21f2tolC [1],500 µg/mL
"NC(=O)CC[C@@H](C(=O)NC[C@H]1O[C@@H](c2c[nH]c(=O)[nH]c2=O)[C@H](O)[C@@H]1O)N(O)C(=O)CN=C(N)N [PUM, pseudouridimycin]",cross-resistance with Rif,[2],no cross-resistance
same,"cross-resistance with Lpm, Myx, Stl, CBR703, and Sal",[3],does not exhibit cross-resistance
same,"nucleotide specificity of inhibition, multiple-nucleotide addition",[4],"inhibits incorporation of U, but not G, A, or C"
same,MIC under these conditions,E. coli strain D21f2tolC [5],~800 µg/mL
same,cross-resistance with GE,[6],partial cross-resistance
same,effect on nucleotide addition in transcription initiation,E. coli RNAP [7],Inhibition by PUM of nucleotide addition in transcription initiation
same,spontaneous resistance rates,[8],an order-of-magnitude lower than those of Rif
same,effect of high NTP concentrations on transcription inhibition,[9],"high concentrations of UTP–but not high concentrations of GTP, ATP, or CTP–overcome transcription inhibition by PUM"
same,IC50,bacterial RNAP,100 nM
same,effect on DNA synthesis ([14C]-thymidine incorporation),[10],little or no inhibition of DNA synthesis
same,effect on RNA synthesis ([3H]-uridine incorporation),[10],rapid and strong inhibition of RNA synthesis
same,effect on protein synthesis ([14C]-isoleucine incorporation),[10],slower and weaker inhibition of protein synthesis
same,"nucleotide specificity of inhibition, single-nucleotide addition",E. coli RNAP core enzyme,"inhibits incorporation of U, but not G, A, or C"
same,ED50 (dose yielding 50% survival at 7 days),S. pyogenes C203,9 mg/kg
same,MICwild-type,S. pyogenes ATCC 12344,6.25 µg/mL
same,inhibition of purified RNAP containing β565 Glu→Asp,[11],PUM-resistant phenotype
same,resistance (MIC/MICwild-type),[12],≥ 4 x
same,template dependence of transcription inhibition,[13],inhibits transcription only on templates that direct incorporation of U
same,"effect on formation of catalytically-competent RNAP-promoter open complex, RPo",[14],Absence of inhibition
same,antibacterial activity in absence versus presence of human serum,"human serum proteins; 30% human serum, Fig. 1C rows 1–4",Identical results
same,unbound fraction,"human serum proteins; human serum proteins, inferred from 30% human serum assays",~ 100%
same,PUM-resistance (MIC/MICwild-type),[15],≥ 4 x
same,effect on nucleotide addition in transcription elongation,E. coli RNAP [16],Inhibition by PUM of nucleotide addition in transcription elongation
same,antibacterial activity when co-administered with Rif,[17],additive antibacterial activity
same,MICwild-type,E. coli strain D21f2tolC [1],400 µg/mL
